Active and inactive are the calls of the source. The calls are words filed in the database; no cut-off is given here.
Legend:
Listeria monocytogenes [1] = test: Antibacterial activity against Listeria monocytogenes ATCC 19115; assay type: functional
Acinetobacter baumannii = test: Antibacterial activity against Acinetobacter baumannii ATCC 19606; assay type: functional
[2] = Antifungal activity against fluconazole/itraconazole/voriconazole-susceptible Candida albicans ATCC 2876; assay type: functional
Pseudomonas aeruginosa [3] = test: Antibacterial activity against Pseudomonas aeruginosa ATCC 27853; assay type: functional
Klebsiella pneumoniae = test: Antibacterial activity against Klebsiella pneumoniae ATCC 27736; assay type: functional
Escherichia coli = test: Antibacterial activity against Escherichia coli MC1061; assay type: functional
Outline: (§1)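 Values were set in μM and converted to μg/mL for presentation. Amikacin, ampicillin and ofloxacin served as positive controls.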

[4] = Antifungal activity against fluconazole/itraconazole/voriconazole-resistant Candida albicans ATCC 64124; assay type: functional
[5] = Cytotoxicity against human A549 cells assessed as reduction in cell survival; assay type: toxicity, cell-based
[6] = test system: Mycolicibacterium smegmatis; test: Antimycobacterial activity against Mycobacterium smegmatis MC2 155; assay type: functional; settings: str. MC2 155; outline: as §1
Staphylococcus aureus [7] = test: Antibacterial activity against methicillin-resistant Staphylococcus aureus; assay type: functional; outline: as §1
Candida albicans [8] = test: Antifungal activity against Candida albicans ATCC 1003; assay type: functional
[9] = Antifungal activity against fluconazole/itraconazole/voriconazole-resistant Candida albicans ATCC 1237; assay type: functional
Enterococcus [10] = test: Antibacterial activity against vancomycin-resistant Enterococcus; assay type: functional; outline: as §1
Enterobacter cloacae = test: Antibacterial activity against Enterobacter cloacae ATCC 13047; assay type: functional; settings: subsp. cloacae ATCC 13047
[11] = Antifungal activity against fluconazole/itraconazole/voriconazole-resistant Candida albicans ATCC 10231; assay type: functional
[12] = Antibacterial activity against Salmonella enterica ATCC 14028; assay type: functional
Bacillus subtilis = test: Antibacterial activity against Bacillus subtilis 168; assay type: functional; settings: subsp. subtilis str. 168
[13] = Cytotoxicity against human BEAS2B cells assessed as reduction in cell survival; assay type: toxicity, cell-based; settings: beas-2b
[14] = Antifungal activity against fluconazole/itraconazole/voriconazole-susceptible Candida albicans ATCC 2310; assay type: functional
[15] = Antifungal activity against fluconazole/itraconazole/voriconazole-resistant Candida albicans ATCC 90819; assay type: functional
Staphylococcus aureus [16] = test: Ratio of MIC for methicillin-resistant Staphylococcus aureus after and before 15 serial passages at 0.5 times MIC; assay type: functional
Outline: (§2)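 Multi-step resistance selection with serial sub-culture of bacteria at sub-inhibitory compound concentrations for 15 passages. MIC was redetermined after each passage to follow any increase over the starting value. Amikacin was run in parallel as reference.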

Enterococcus [17] = test: Ratio of MIC for vancomycin-resistant Enterococcus after and before 15 serial passages at 0.5 times MIC; assay type: functional; outline: as §2
Listeria monocytogenes [18] = test: Ratio of MIC for Listeria monocytogenes ATCC 19115 after and before 15 serial passages at 0.5 times MIC; assay type: functional; outline: as §2
Enterococcus [19] = test: Antibacterial activity against vancomycin-resistant Enterococcus at 0.5 times MIC after […] serial passages; assay type: functional; outline: as §2
Listeria monocytogenes [20] = test: Antibacterial activity against Listeria monocytogenes ATCC 19115 at 0.5 times MIC after […] serial passages; assay type: functional; outline: as §2
Candida albicans [21] = test: Induction of intracellular ROS production in Candida albicans ATCC 10231 at 1 to 2 times MIC after 1 hr by DCFH-DA probe based fluorescence microscopic analysis; assay type: functional, cell-based
Outline: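 C. albicans ATCC 10231 was exposed for 1 h at 35 °C, with untreated cells as negative control and 1 mM H2O2 as positive control. Cells were then stained with DCFH-DA (20 μg/mL), and intracellular ROS was read by fluorescence microscopy.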

Candida albicans [22] = test: Ratio of MIC for Candida albicans ATCC 10231 after and before 13 serial passages at 0.5 times MIC; assay type: functional
Pseudomonas aeruginosa [23] = test: Ratio of MIC for Pseudomonas aeruginosa ATCC 27853 after and before 15 serial passages at 0.5 times MIC; assay type: functional; outline: as §2

SMILES	MIC (Listeria monocytogenes [1]) [µM]	MIC (Acinetobacter baumannii) [µM]	MIC [2] [µM]	MIC (Pseudomonas aeruginosa [3]) [µM]	MIC (Klebsiella pneumoniae) [µM]	MIC (Escherichia coli) [µM]	MIC [4] [µM]	IC50 [5] [µg/mL]	MIC [6] [µM]	MIC (Staphylococcus aureus [7]) [µM]	MIC (Candida albicans [8]) [µM]	MIC [9] [µM]	MIC (Enterococcus [10]) [µM]	MIC (Enterobacter cloacae) [µM]	MIC [11] [µM]	MIC [12] [µM]	MIC (Bacillus subtilis) [µM]	IC50 [13] [µg/mL]	MIC [14] [µM]	MIC [15] [µM]	also measured
Cl.N=C(N)N/N=C/c1ccc(-c2ccc(/C=N/Nc3ccc(F)cc3F)cc2)cc1	2 to 3.9	> 500	9.1	> 500	> 500	> 500	9.1	4.8	2 to 3.9	3.9	4.5	9.1	3.9	> 500	2.3	> 500	> 500	5.8	9.1	18.2	–
C/C(=N\NC(=N)N)c1ccc(Cc2ccc(/C(C)=N/NC(=N)N)cc2)cc1.Cl.Cl	3.9	> 500	8.9	> 500	> 500	> 500	17.8	4.3	2	3.9	17.8	17.8	2	> 500	17.8	> 500	> 500	2.9	17.8	17.8	–
Cl.N=C(N)N/N=C/c1ccc(-c2ccc(/C=N/Nc3ccccc3Br)cc2)cc1	2	> 500	8.3	> 500	> 500	> 500	8.3	6.7	3.9	2	4.1	8.3	2	> 500	4.1	> 500	> 500	3.4	8.3	8.3	–
C/C(=N\NC(=N)N)c1ccc(-c2ccc(/C(C)=N/NC(=N)N)cc2)cc1.Cl.Cl	> 500	> 500	4.7	2	15.6	62.5	4.7	6.3	> 500	> 500	18.4	> 73.9	> 500	125	4.7 to 9.2	> 500	> 500	1.7	9.2	9.2	–
Cl.N=C(N)N/N=C/c1ccc(-c2ccc(/C=N/Nc3ccc(Cl)cc3)cc2)cc1	3.9	> 500	18.3	> 500	> 500	> 500	36.5	4.9	3.9	7.8	9.1	36.5	3.9	> 500	18.3	> 500	> 500	6	9.1	18.3	–
C/C(=N\NC(=N)N)c1ccc(CCc2ccc(/C(C)=N/NC(=N)N)cc2)cc1.Cl.Cl	1	> 500	8.6	> 500	> 500	> 500	> 69.3	2.9	1	1 to 2	34.6	34.6	1	> 500	17.3	> 500	> 500	1.8	69.3	17.3	fold change (FC) (Staphylococcus aureus [16]): 4 - 16; fold change (FC) (Enterococcus [17]): 16; fold change (FC) (Listeria monocytogenes [18]): 8
Cl.Cl.N=C(N)N/N=C/c1ccc(-c2cccc(/C=N/NC(=N)N)c2)cc1	1	> 500	9.9	> 500	> 500	> 500	9.9	13.9	1	3.9	9.9	9.9	3.9	> 500	9.9	> 500	> 500	5.7	9.9	9.9	–
Cl.N=C(N)N/N=C/c1ccc(-c2ccc(/C=N/Nc3ccccc3Cl)cc2)cc1	1 to 2	> 500	4.6	> 500	> 500	> 500	9.2	2.8	3.9	–	4.6	9.2	–	> 500	4.6	> 500	> 500	2.3	4.6	4.6	Activity (Enterococcus [19]): Active; Activity (Listeria monocytogenes [20]): Active; Activity (Candida albicans [21]): Active
C/C(=N\NC(=N)N)c1cccc(/C(C)=N/NC(=N)N)c1.Cl.Cl	250	> 500	22.5	500	> 500	> 500	> 90.1	31.2	15.6	> 500	> 90.1	90.1	125	> 500	> 90.1	62.5 to 250	250	33	90.1	> 90.1	–
C/C(=N\NC(=N)N)c1ccc2c(c1)Cc1cc(/C(C)=N/NC(=N)N)ccc1-2.Cl.Cl	< 0.5	500	2.3	1 to 2	31.3 to 62.5	500	2.3	2.5	–	1 to 2	2.3	4.6	–	500	2.3 to 4.6	3.9	7.8	1.8	2.3	4.6	fold change (FC) (Candida albicans [22]): 2; fold change (FC) (Staphylococcus aureus [16]): 1; fold change (FC) (Enterococcus [17]): 1; fold change (FC) (Pseudomonas aeruginosa [23]): 1; fold change (FC) (Listeria monocytogenes [18]): 1; Activity (Candida albicans [21]): Active
Cl.Cl.N=C(N)N/N=C/c1ccc(-c2ccc(/C=N/NC(=N)N)cc2)cc1	1	> 500	19.7	> 500	> 500	> 500	> 79.2	6.6	> 500	3.9	19.7	39.5	2	> 500	39.5	> 500	> 500	3	> 79.2	> 79.2	–
Cl.N#Cc1ccc(N/N=C/c2ccc(-c3ccc(/C=N/NC(=N)N)cc3)cc2)cc1	7.8	15.6 to 31.3	37.3	31.3 to 62.5	15.6 to 31.3	62.5 to 125	74.9	4.2	15.6 to 31.3	15.6	18.7	37.3	2 to 3.9	500	37.3	15.6	31.3	1.9	37.3	37.3	–

Source: ChEMBL document CHEMBL3871280, “Bis(N-amidinohydrazones) and N-(amidino)-N'-aryl-bishydrazones: New classes of antibacterial/antifungal agents” (Bioorg Med Chem, 2017)
